Screens (PubChem BioAssay)
OXTR potentiator: human OXTR potentiators, primary screen, fluorescence, CHO-OTR cells, Fluo-8 calcium; Fluo-8 calcium fluorescence, potentiator mode; 0% = oxytocin EC15, 100% = EC100; activation, % at 3 µM; 0.061% of 320,000 active; AID 2445, 2010;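 active = activation above that plate's cutoff, the mean activation of tested compounds plus 3 SD, cut at about 6.6% in these data, passing the limit was not always enough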;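 also: 100% uses oxytocin at 75 nM as the full agonist control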
Target sequence (P30559 whole entry, looked up): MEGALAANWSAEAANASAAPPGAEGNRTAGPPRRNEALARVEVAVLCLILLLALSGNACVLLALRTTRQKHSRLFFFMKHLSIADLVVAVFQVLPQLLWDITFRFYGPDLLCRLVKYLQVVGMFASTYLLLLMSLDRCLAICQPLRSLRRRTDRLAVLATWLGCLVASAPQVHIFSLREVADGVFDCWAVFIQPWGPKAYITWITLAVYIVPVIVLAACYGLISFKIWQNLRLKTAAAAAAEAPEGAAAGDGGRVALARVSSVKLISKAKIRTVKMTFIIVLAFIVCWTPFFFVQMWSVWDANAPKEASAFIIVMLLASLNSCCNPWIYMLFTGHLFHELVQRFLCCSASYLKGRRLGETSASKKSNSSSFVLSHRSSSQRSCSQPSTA
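Dosing: Single dose, 3.0 µM nominal final compound concentration | Material: Human OTR in CHO cells | Technique: Kinetic Fluo-8 calcium fluorescence | Benchmarks: EC15 oxytocin alone as 0%, 75 nM oxytocin as 100% | Probe or stimulus: Oxytocin at about EC15, sub-maximal agonist stimulus | Incubation: Compound 6 min at room temperature before oxytocin, 100 s read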
OXTR ag: human OXTR agonists, primary screen, fluorescence, CHO-OTR cells, Fluo-8 calcium; Fluo-8 calcium fluorescence; normalized: DMSO 0%, oxytocin 100%; activation, % at 3 µM; 0.32% of 320,000 active;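 active = activation above the mean of all tested compounds plus 3 SD, cutoff set per screening run, cut at about 20% in these data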;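 also: peak over basal fluorescence ratio from a 100 s FLIPR kinetic read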
zfTRPN1 agonist: zebrafish TRPN1 channel agonists, primary screen, cell-based, HEK293, calcium fluorescence. transient receptor potential cation channel N1 (TRPN1/NompC), Danio rerio. HEK293 zebrafish TRPN1-YFP, Fluo-8 calcium fluorescence; 100% = response to 87 µM carbachol. activation, % at 3 µM. 0.18% of 220,000 active. AID 1424, 2008;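 active = activation above its plate's cutoff, the mean activation of test wells on that plate plus 3 SD, cut at about 19% in these data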;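 also: 0% = DMSO alone and 100% = 87 µM carbachol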
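Material: zebrafish TRPN1-YFP in HEK293 cells. Doses: one dose of 3 µM, 0.3% DMSO. Incubation: dye 1 h 37 °C plus 30 min RT. Measured by: intracellular calcium fluorescence with Fluo-8.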
TRPML3 agonist: human TRPML3 channel agonists, primary screen, cell-based, HEK293 TRPML3-YFP, Fluo-8 calcium fluorescence, 3 µM | Mucolipin-3 (Homo sapiens), Q8TDD5 | 100% = the carbachol control signal | 0.29% of 220,000 active | activation, % at 3 µM;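 active = activation above its plate's cutoff, the mean activation of the plate's test wells plus 3 SD, cut at about 12% in these data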;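 also: 0% = DMSO only wells and 100% = carbachol wells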
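Test system: TRPML3-YFP stable HEK293 cells. Doses: single point at 3 µM. Incubation: dye loading 1 h 37 °C then 30 min ambient, 125 s read. Signal: Fluo-8 calcium dye fluorescence, ex 470-495, em 515-575 nm. Measure: percent activation from peak-to-basal fluorescence ratio, scaled between DMSO and carbachol.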
V1aR counter: agonists of human V1a receptor, primary screen, counter-screen for OXTR agonist project, fluorescence, CHO-V1R cells. Vasopressin V1a receptor (Homo sapiens), P37288. Fluo-8 calcium fluorescence, agonist mode; 0% DMSO, 100% 3 nM vasopressin. activation, % at 3 µM. 0.25% of 320,000 active. AID 2797, 2010;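 active = activation above the mean activation of all tested compounds plus 3 SD, per screening run, cut at about 20% in these data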;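 also: signal is peak over basal fluorescence ratio across a 100 second FLIPR read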
OXTR pot cf: human OXTR potentiators, confirmation, fluorescence, CHO-OTR cells, triplicate; shares compounds with OXTR potentiator; Fluo-8 calcium fluorescence, potentiation; scaled from low-dose to maximal oxytocin; activation, % at 3 µM; 180 tested, under 10 active; AID 434985, 2010;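 active = mean percent activation over triplicates above a cutoff set from solvent-only control plates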;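 also: compounds tested in the presence of an EC15 dose of oxytocin; 0% = EC15 oxytocin with DMSO and 100% = EC100 oxytocin with DMSO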
Starred values were filed as active, the others as inactive; · = no result shown. The list is not random: actives were taken first. Their share in the collection is about 0.55%.

SMILES	OXTR potentiator	OXTR ag	zfTRPN1 agonist	TRPML3 agonist	V1aR counter	OXTR pot cf
O=C(Cn1cc([N+](=O)[O-])ccc1=O)NCc1ccc(Cl)cc1Cl	-4.2	0.0	·	·	4.2	·
Cc1ccc(S(=O)(=O)C2(C(=O)NC3CCCCC3C)CC2)cc1 (stereo not drawn)	17.3*	-1.3	-2.5	-0.4	-1.5	-8.3
CCOc1ccc(C(C(=O)NC2CCCC2)N(Cc2ccccc2)C(=O)c2nsc(Cl)c2Cl)cc1 (stereo not drawn)	-7.0	-0.6	0.2	0.9	2.4	·
COc1cccc(CCC(=O)N2CCC(n3nccc3NC(=O)CC(C)C)CC2)c1	0.0	0.0	·	·	1.0	·
CCn1c(SCC(=O)Nc2nc(C)cs2)nnc1-c1cccnc1	11.2*	0.1	-0.2	0.7	0.2	-3.0
CCN(CC)C(=O)COCc1cc(-c2ccc3c(c2)OCO3)on1	-12.6	1.9	·	·	3.8	·
CN(CC(=O)O/N=C(\N)c1ccccn1)S(=O)(=O)c1ccccc1	4.1	0.5	-0.1	-0.1	0.4	·
CC(C)CN(C(=O)CSc1nnc2ccccn12)C1CCS(=O)(=O)C1 (stereo not drawn)	14.5*	1.1	·	·	1.7	-6.9
CCOC(=O)C1CN(S(=O)(=O)c2ccccc2)CCN1S(=O)(=O)c1ccccc1 (stereo not drawn)	-5.6	-0.7	-0.4	2.1	-0.1	·
CCOc1ccc(CC(=NCCc2ccccc2)C2=C(O)CC(C)(C)CC2=O)cc1OCC	0.0	-2.6	0.6	-0.5	0.1	·
CN(CCC#N)C(=O)COC(=O)C1c2ccccc2Oc2ccccc21	-1.6	2.4	·	·	1.4	·
CCOC(=O)c1nc(C)n(-c2ccc(Cl)cc2)n1	9.9*	-0.7	0.5	0.1	-0.2	-1.2
CCCC(=O)Nc1cc(S(=O)(=O)N2CCOCC2)ccc1N1CCCCC1	12.5*	-0.6	·	·	0.0	-7.1
CCCCc1ccc(NC(=O)N[C@H](C(=O)O)C(C)CC)cc1 (stereo partly drawn)	12.9*	-2.5	-1.0	0.2	-0.9	1.1
Cc1ccc(S(=O)(=O)N2c3ccccc3-c3c(ssc3=S)C2(C)C)cc1	-9.6	-2.6	-1.0	0.5	-0.2	·
CC(=O)NC1=NN(C(C)=O)C(C)(CCS(=O)(=O)c2ccc(Br)cc2)S1 (stereo not drawn)	13.3*	2.5	-0.7	0.0	1.1	-5.6
CN(CC(=O)NCc1ccncc1)S(=O)(=O)c1ccc(F)cc1	11.8*	0.2	0.4	0.6	1.1	-3.7
CNC(=O)c1c(NC(=O)c2cc(-c3cc(C)c(C)cc3O)n[nH]2)sc2c1CCCC2	6.6*	1.2	2.4	0.1	-0.1	-9.6
CCN1CCCC1CNCc1cc(OC)c(OC)c(OC)c1 (stereo not drawn)	13.0*	3.3	1.7	0.5	1.5	-5.3
COc1cc(OC)cc(C(=O)NCC(=O)N2CCN(S(=O)(=O)c3ccccc3F)CC2)c1	13.7*	0.9	·	·	0.3	0.6
CCN(CC(=O)NCc1ccc(F)cc1)C(=O)CCNS(=O)(=O)c1cccc(C)c1	-7.1	-1.3	·	·	-0.8	·
C=CCn1c(N2CCCC2)nc2c1c(=O)[nH]c(=O)n2C	10.6*	0.4	-0.1	-0.6	-0.6	-5.2
Cc1onc(-c2ccccc2)c1C(=O)NNC(=O)c1ccccc1O	-4.0	-0.5	·	·	-0.3	·
O=C(O)c1ccc(N2C(=O)c3cccnc3C2=O)cc1	-2.4	0.3	1.6	0.5	0.2	·
O=C(NCCCN1CCCCCC1)C1CC(=O)N(CCc2ccccc2)C1 (stereo not drawn)	-4.8	-0.6	-0.9	-0.3	-0.4	·
SMILES	OXTR potentiator	OXTR ag	zfTRPN1 agonist	TRPML3 agonist	V1aR counter	OXTR pot cf
CC1=C(C(=O)OC(C)C)C(c2cccs2)NC(=O)N1 (stereo not drawn)	9.9*	0.6	0.0	0.9	-0.2	-5.0
COc1cc(/C=N/NC(=S)NCCN2CCOCC2)ccc1O	12.3*	0.1	-0.6	0.2	-0.4	-11.3
CC1CCN(S(=O)(=O)c2cnc[nH]2)CC1	8.5*	-0.2	·	·	1.0	-9.3
Cc1ccc(S(=O)(=O)N2CCCC(C(=O)N(Cc3cccs3)C3CC3)C2)cc1 (stereo not drawn)	-20.2	3.7	0.2	-0.1	5.4	·
CC(C)C(NCC(=O)Nc1ccccc1C(=O)NC1CC1)c1ccccc1 (stereo not drawn)	-10.7	0.5	·	·	7.0	·
CCOC(=O)C1=C(CNCCOc2ccc(OC)cc2)NC(=O)NC1c1ccc2c(c1)OCO2 (stereo not drawn)	10.0*	-1.0	-2.2	-1.2	-0.5	-10.1
O=C(CCNS(=O)(=O)c1ccc(Br)cc1)NNC(=O)C1COc2ccccc2O1 (stereo not drawn)	-8.5	-0.9	·	·	-0.2	·
CC(=O)c1cc(CN2CCN(C(C)C)C(CCO)C2)cs1 (stereo not drawn)	12.2*	1.5	1.7	0.4	-0.3	-3.5
Fc1ccc(CN2CC[C@H]3C=CCc4cccc(c43)C2)cc1	-3.6	-1.8	·	·	-1.1	·
CC1CCCC(NC(=O)COC(=O)c2ccccc2NC(=O)c2ccco2)C1C (stereo not drawn)	10.3*	0.1	-1.9	0.3	-1.1	-3.6
CCOc1ccc(C(=O)Nc2nnc(SCC(=O)NCC3CCCO3)s2)cc1OCC (stereo not drawn)	10.7*	1.3	·	·	0.7	-0.1
COc1ccc(C(C(=O)NC2CCCC2)N(CC2CCCO2)C(=O)Cc2cccs2)cc1OC (stereo not drawn)	0.2	-0.7	-1.0	0.4	1.1	·
Cc1ccc(S(=O)(=O)c2nnn3c2nc(NCCCN2CCCC2=O)c2ccccc23)cc1C	-8.0	0.9	·	·	3.1	·
Cc1ccccc1-c1nc(CN(C)C(C)c2ccon2)c(C)o1 (stereo not drawn)	12.8*	-1.3	-1.1	-0.3	-1.2	-0.7
NC(=O)c1ccccc1NC(=O)c1ccccc1Cl	0.0	1.2	-0.5	0.5	-0.1	·
CCn1cc(C(=O)NCC(OC)OC)c(=O)c2cc(S(=O)(=O)N3CCOCC3)ccc21	12.7*	1.2	·	·	0.8	-6.5
O=C(NCCCN1CCOCC1)C1CC(=O)N(CCc2ccccc2)C1 (stereo not drawn)	12.2*	0.7	-1.7	1.1	1.3	-9.7
CC(C)(C)CC(=O)Nc1nnc(C(F)(F)F)s1	-16.6	-1.4	0.0	0.4	-1.0	·
COC1CCCCC1Nc1cccc(SC)c1 (stereo not drawn)	11.8*	-1.3	-1.4	-0.2	-1.1	-2.9
Fc1ccc2c(-c3cccc(C(F)(F)F)c3)c(-c3ccccc3)ncc2c1	9.4*	0.4	·	·	1.2	-8.3
